B1: tRNA (parent)
chain: GUUCCGUUGGCGUAAUGGUAACGCGUCUCCCUCCUAAGGAGAAGACUGCGGGUUCGAGUCCCGUACGGAACG

Variants of: B1
Assay: yeast fitness, log relative to wild type (ln ratio); higher = fitter; tRNA-Arg(CCU), competitive growth, 37 C, 1 M NaCl
Outline: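 Fitness is the natural log of each genotype's generations divided by the wild type's. Generations were derived as OD-scaled log2 output/input frequency from 125 bp paired-end Illumina counts, weighting replicates by inverse variance. Pools of the tRNA-Arg(CCU) variant library, on a HIS3 centromeric plasmid in BY4742 lacking the chromosomal gene, grew ~6.5 generations (~26.5 h) in SC-HIS 1M NaCl at 37 °C after 4 generations in SC-HIS at 30 °C.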

Variant | yeast fitness (ln)
G1A G6A C66A A69G A70G C71U | -0.194
G1A G6U C27U C66A A70U | -0.407
G1A G6U C27U C66A A70G | -0.228
G1A G6U A70G | -0.192
G1A G6U A70U | -0.156
G1A G6U C46U A69G A70U | -0.0951
G1A G6U C46U A69G A70G | -0.203
G1A G6U C27U A43C A70G | -0.439
G1A G6U C27U A43C A70U | -0.331
G1A G6A C46U C66U A69G C71U | -0.0213
G1A G6U C27U C66A A69G C71U | -0.388
G1A G6U A43C | -0.192
G1A G6A C27U A69G A70G | -0.342
G1A G6A C27U A69G A70U | -0.353
G1A G6U A43C C46U A70U C71U | -0.297
G1A G6A C27U C66U A69G A70G C71U | -0.442
G1A G6A C66U A69G A70G | -0.235
G1A G6A C66U A69G A70U | -0.102
G1A G6A C46U | -0.0333
G1A G6U C27U A43C C46U A69G C71U | -0.328
G1A G6U C27U C66A C71U | -0.0761

Variant | yeast fitness (ln)
G1A G6A C66U A69G C71U | -0.0291
G1A G6U A43C C46U C66U A70G C71U | -0.278
G1A G6U C27U C46U C66A A69G A70U C71U | -0.37
G1A G6A C46U C66U C71U | 0.000947
G1A G6A C27U A70G | -0.34
G1A G6A C27U A70U | -0.293
G1A G6A C71U | -0.363
G1A G6A C27U A69G A70U C71U | -0.504
G1A G6U A43C C46U C66U A69G A70G C71U | -0.333
G1A G6U C27U C46U C66A A69G A70G C71U | -0.58
G1A G6A C46U A70U C71U | -0.0983
G1A G6U C27U C46U C66U A70G C71U | -0.302
G1A G6U C27U A43C C46U C66U A69G A70G | -0.353
G1A G6U C27U A43C C46U C66U A69G A70U | -0.452
G1A G6A C27U C66U A70U C71U | -0.461
G1A G6U C27U A43C A69G A70U C71U | -0.58
G1A G6U A43C A70G C71U | -0.383
G1A G6U C27U A43C C46U C66U C71U | -0.364
G1A G6A C46U C66A A69G A70G C71U | -0.151
G1A G6U C27U C46U C66A A70G C71U | -0.23
G1A G6U C27U A43C C46U C66A A69G A70G C71U | -0.359

Variant | yeast fitness (ln)
G1A G6U C27U C46U C66U A69G A70U | -0.454
G1A G6U C27U C46U C66U A69G A70G | -0.28
G1A G6A C27U A43C C66U A69G A70G C71U | -0.487
G1A G6U C27U C66U A69G A70G C71U | -0.386
G1A G6A C27U C46U A70U C71U | -0.258
G1A G6A C27U C66U A69G A70U | -0.324
G1A G6A C27U C66U A69G A70G | -0.386
G1A G6A C66A A70U C71U | -0.163
G1A G6U A43C C46U C66A A69G A70U C71U | -0.301
G1A G6A C27U C66A A70U | -0.139
G1A G6A C46U C66A C71U | -0.258
G1A G6A C27U C46U C66U A69G A70U C71U | -0.436
G1A G6U A43C C66U | -0.232
G1A G6U A43C C66A | -0.19
G1A G6U A43C A69G A70G C71U | -0.398
G1A G6U A43C C46U A70G C71U | -0.301
G1A G6U C27U A43C C66U A70G C71U | -0.415
G1A G6U A43C C46U C66U A70U C71U | -0.432
G1A G6A C27U C46U C66U A69G C71U | -0.132
G1A G6A C66A C71U | -0.0846
G1A G6U C27U A43C C46U C66U A70G C71U | -0.596

Variant | yeast fitness (ln)
G1A G6A C27U C66A A69G A70G C71U | -0.392
G1A G6U A43C C66U A70U C71U | -0.38
G1A G6A C27U A43C C46U C66A A70U C71U | -0.209
G1A G6U | -0.0886
G1A G6A C46U C66U A69G | -0.423
G1A G6A C27U C66U A69G C71U | -0.321
G1A G6U C27U C46U | -0.207
G1A G6U C27U C46U C66U A69G A70G C71U | -0.388
G1A G6A C27U A43C C46U C66U A69G A70G | -0.309
G1A G6A C27U A43C C46U C66U A69G A70U | -0.471
G1A G6A C46U A70U | -0.103
G1A G6A C46U A70G | -0.0807
G1A G6A C27U C46U A70G | -0.208
G1A G6A C27U C46U A70U | -0.164
G1A G6U C27U C46U C66U A69G A70U C71U | -0.4
G1A G6A C27U C46U C66A A70G C71U | -0.269
G1A G6U A69G A70G | -0.198
G1A G6U A69G A70U | -0.131
G1A G6U C27U A43C C46U A70G C71U | -0.321
G1A G6A C27U C46U C66A A69G A70G C71U | -0.145
G1A G6U A43C C66A A69G A70G C71U | -0.348

From the RNAGym collection of RNA variant scans (doi:10.1038/s41586-018-0170-7)
